{"source": "the RNAGym collection of RNA variant scans (doi:10.1038/s41586-018-0170-7)", "parents": {"B1": {"name": "tRNA (parent)", "chain": "GUUCCGUUGGCGUAAUGGUAACGCGUCUCCCUCCUAAGGAGAAGACUGCGGGUUCGAGUCCCGUACGGAACG"}}}
{"variants_of": "B1", "experiment": "yeast fitness, log relative to wild type (ln ratio); higher = fitter; tRNA-Arg(CCU), competitive growth, 37 C, 1 M NaCl", "how_it_was_run": "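Genotype fitness is expressed as the natural log of its generations over those of the wild type. Each pool of the tRNA-Arg(CCU) variant library, carried on a HIS3 centromeric plasmid in BY4742 lacking the chromosomal gene, came from one of two independent transformations and grew 4 generations in SC-HIS at 30 °C before ~6.5 generations (~26.5 h) in SC-HIS 1M NaCl at 37 °C. Generation numbers used OD-scaled log2 output/input frequencies from 125 bp paired-end Illumina sequencing, combined across replicates by inverse-variance weighting.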"}
{"variant": "U2C G6A C27U C66U A70U C71U", "yeast fitness (ln)": -0.212}
{"variant": "G6A A70U", "yeast fitness (ln)": -0.0535}
{"variant": "U2C G6A A43C C46U C66A A70U C71U", "yeast fitness (ln)": -0.0318}
{"variant": "U2C G6U C46U C66U A70G C71U", "yeast fitness (ln)": -0.0117}
{"variant": "U2G C27U A43C C46U C66A A70U C71U", "yeast fitness (ln)": -0.262}
{"variant": "U2G A43C C46U A70U C71U", "yeast fitness (ln)": -0.0246}
{"variant": "G1A U2C G6A C66U A69G A70G", "yeast fitness (ln)": -0.0913}
{"variant": "G1A U2G C27U C46U C66A A70U C71U", "yeast fitness (ln)": -0.185}
{"variant": "G1A U2G G6U A43C A69G A70G", "yeast fitness (ln)": -0.277}
{"variant": "U2G C27U C46U C66U A69G A70G", "yeast fitness (ln)": -0.187}
{"variant": "U2G G6U C46U", "yeast fitness (ln)": -0.0208}
{"variant": "U2G C27U A43C C46U A70U", "yeast fitness (ln)": -0.00371}
{"variant": "U2G C27U A43C C46U A70G", "yeast fitness (ln)": -0.227}
{"variant": "G1A G6U A43C C46U C66A A70U C71U", "yeast fitness (ln)": -0.334}
{"variant": "U2G G6U C27U C46U C66U A70G C71U", "yeast fitness (ln)": -0.261}
{"variant": "U2G G6A C46U C66U A70U C71U", "yeast fitness (ln)": -0.0272}
{"variant": "G1A U2C C27U C46U A69G A70U C71U", "yeast fitness (ln)": -0.359}
{"variant": "G1A U2C C27U A43C C46U A70U C71U", "yeast fitness (ln)": -0.221}
{"variant": "G1A U2G G6U C27U A43C A70G", "yeast fitness (ln)": -0.419}
{"variant": "U2C A43C A69G", "yeast fitness (ln)": -0.0815}
{"variant": "A43C C46U C66U A69G", "yeast fitness (ln)": -0.172}
{"variant": "G1A G6U C66U A70G C71U", "yeast fitness (ln)": -0.272}
{"variant": "G1A U2C C27U C66A A70G C71U", "yeast fitness (ln)": -0.221}
{"variant": "G6A C46U C66U A69G C71U", "yeast fitness (ln)": -0.0544}
{"variant": "G1A C27U C66A A69G A70U C71U", "yeast fitness (ln)": -0.303}
{"variant": "G6U C46U C66U A69G A70G", "yeast fitness (ln)": -0.275}
{"variant": "G6A A43C C46U C66A C71U", "yeast fitness (ln)": -0.229}
{"variant": "U2G G6U C27U A43C A69G A70U", "yeast fitness (ln)": -0.315}
{"variant": "U2G G6A A43C C46U C66A A69G A70G C71U", "yeast fitness (ln)": -0.212}
{"variant": "U2C C66U A69G A70G", "yeast fitness (ln)": -0.0264}
{"variant": "G1A U2G G6A C27U C46U A69G A70G C71U", "yeast fitness (ln)": -0.332}
{"variant": "U2G G6U C66A A70U", "yeast fitness (ln)": 0.00254}
{"variant": "U2C G6U C27U A43C C66A A70U C71U", "yeast fitness (ln)": -0.272}
{"variant": "U2C A43C C66U C71U", "yeast fitness (ln)": -0.24}
{"variant": "G1A G6A C27U C46U C66U A70U C71U", "yeast fitness (ln)": -0.478}
{"variant": "G6U C27U A43C", "yeast fitness (ln)": -0.197}
{"variant": "U2C A70U", "yeast fitness (ln)": -0.0103}
{"variant": "G1A U2G G6A C71U", "yeast fitness (ln)": -0.136}
{"variant": "U2G G6A A69G A70G C71U", "yeast fitness (ln)": -0.181}
{"variant": "G6A C27U A43C A70G", "yeast fitness (ln)": -0.213}
{"variant": "G6A A43C C66U A69G A70G", "yeast fitness (ln)": -0.35}
{"variant": "G6A A43C C46U A69G A70U C71U", "yeast fitness (ln)": -0.493}
{"variant": "G6A C27U C46U C66A", "yeast fitness (ln)": -0.126}
{"variant": "U2C G6U C27U C46U C66A A70U C71U", "yeast fitness (ln)": -0.161}
{"variant": "C46U C66A A70G", "yeast fitness (ln)": -0.0456}
{"variant": "A43C C46U C66U A70U C71U", "yeast fitness (ln)": -0.211}
{"variant": "C27U C66U C71U", "yeast fitness (ln)": -0.173}
{"variant": "U2C G6U C27U A43C C66A C71U", "yeast fitness (ln)": -0.176}
{"variant": "G6U C27U A43C C66A A70G", "yeast fitness (ln)": -0.293}
{"variant": "G1A U2C G6A A70U", "yeast fitness (ln)": -0.0459}
{"variant": "C46U C66A C71U", "yeast fitness (ln)": -0.0724}
{"variant": "G1A G6A C46U C66U A69G A70G", "yeast fitness (ln)": -0.136}
{"variant": "C27U A43C C66U C71U", "yeast fitness (ln)": -0.269}
{"variant": "U2C G6A C27U A69G A70G C71U", "yeast fitness (ln)": -0.216}
{"variant": "C27U A43C C66U A70U C71U", "yeast fitness (ln)": -0.326}
{"variant": "G1A G6A A43C C46U A69G C71U", "yeast fitness (ln)": -0.194}
{"variant": "G1A G6A C27U A43C C46U C66U", "yeast fitness (ln)": -0.131}
{"variant": "G1A G6A C27U C66U A70G C71U", "yeast fitness (ln)": -0.566}
{"variant": "G6A C27U A69G A70U C71U", "yeast fitness (ln)": -0.416}
{"variant": "U2G G6U C66U A69G A70U C71U", "yeast fitness (ln)": -0.421}
{"variant": "G6A C27U C66A A69G A70G C71U", "yeast fitness (ln)": -0.288}
{"variant": "C27U A43C A69G A70G C71U", "yeast fitness (ln)": -0.142}
{"variant": "G6A A43C C46U A70G", "yeast fitness (ln)": -0.0876}
{"variant": "A43C C66A A69G A70U C71U", "yeast fitness (ln)": -0.398}
{"variant": "G1A U2C G6A C46U C66U C71U", "yeast fitness (ln)": -0.0596}
{"variant": "U2G C27U A43C C66A A69G A70G", "yeast fitness (ln)": -0.42}
{"variant": "G6U C27U A43C C46U C66A A69G C71U", "yeast fitness (ln)": -0.439}
{"variant": "G1A C27U A69G A70U", "yeast fitness (ln)": -0.216}
{"variant": "U2G G6U C27U A43C C46U A70G C71U", "yeast fitness (ln)": -0.295}
{"variant": "U2C A43C C66U A69G A70U C71U", "yeast fitness (ln)": -0.605}
{"variant": "G1A U2G C66A A70G", "yeast fitness (ln)": -0.114}
{"variant": "C27U C46U C66A A69G A70U C71U", "yeast fitness (ln)": -0.396}
{"variant": "U2G G6A A43C C66A A70U", "yeast fitness (ln)": -0.12}
{"variant": "G1A G6A C27U C66A A70U", "yeast fitness (ln)": -0.139}
{"variant": "C46U A70U", "yeast fitness (ln)": 0.00508}
{"variant": "G1A U2G G6U A43C C66U A70U", "yeast fitness (ln)": -0.284}
{"variant": "G6A C66U A70G", "yeast fitness (ln)": -0.00631}
{"variant": "U2C G6A C27U C71U", "yeast fitness (ln)": -0.212}
{"variant": "G1A U2G A43C C46U", "yeast fitness (ln)": -0.042}
{"variant": "G1A G6U C66A A69G A70G C71U", "yeast fitness (ln)": -0.17}
{"variant": "U2G G6U C27U C66A A70U C71U", "yeast fitness (ln)": -0.275}
{"variant": "U2C G6A A43C C46U A70U C71U", "yeast fitness (ln)": -0.09}
{"variant": "U2G G6A C27U A43C C66U A69G A70G", "yeast fitness (ln)": -0.3}
